# Experiments:
# [1] = tested on: rodent and human cancer cell lines; settings: large variety of cell lines; ref Investigator’s Brochure, version 5, 2010; cited from earlier work
# [2] = tested on: patients with advanced solid tumors; assay: Safety and tolerability, first-in-human dose escalation; type: in vivo; settings: for Total number of AEs at each dose level: treatment-related clinical AEs
# Summary of the method: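 Open-label 3+3 escalation: oral once-daily dosing on days 1–5 every 14 days at 100, 200, 400, 600 and 800 mg, with 3–6 patients per level and 4 cycles. Adverse events were graded by NCI-CTC-AE v3.0 from first dose to 30 days after last dose. DLTs were assessed over the first 14 days. Evaluable patients had five consecutive doses plus safety evaluations over nine days.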
# [3] = tested on: relapsed/refractory Hodgkin lymphoma; settings: cited from earlier work
# [4] = first 4 treatment cycles, 68 cycles
smiles,measurement,setting,value
CN(C)Cc1ccc(S(=O)(=O)n2ccc(/C=C/C(=O)NO)c2)cc1 [resminostat],Concentrations that inhibit proliferation,[1],sub-to-low micromolar
same,"Dysgeusia, treatment-related, patients by maximum grade","[2]; 100 mg (N=3), grade 1",1
same,"Fatigue, treatment-related, patients by maximum grade","[2]; 100 mg (N=3), grade 1",1
same,Total number of AEs at each dose level,[2]; 100 mg (N=3),2
same,"Nausea, treatment-related, patients by maximum grade","[2]; 200 mg (N=3), grade 1",1
same,"ALT increase, treatment-related, patients by maximum grade","[2]; 200 mg (N=3), grade 2",1
same,Total number of AEs at each dose level,[2]; 200 mg (N=3),2
same,"Arrhythmia, treatment-related, patients by maximum grade","[2]; 400 mg (N=3), grade 1",1
same,"Thrombocytopenia, treatment-related, patients by maximum grade","[2]; 400 mg (N=3), grade 1",1
same,"Nausea, treatment-related, patients by maximum grade","[2]; 400 mg (N=3), grade 2",2
same,Total number of AEs at each dose level,[2]; 400 mg (N=3),4
same,"Anorexia, treatment-related, patients by maximum grade","[2]; 600 mg (N=3), grade 1",1
same,"Depression, treatment-related, patients by maximum grade","[2]; 600 mg (N=3), grade 1",1
same,"Diarrhea, treatment-related, patients by maximum grade","[2]; 600 mg (N=3), grade 1",1
same,"Dysgeusia, treatment-related, patients by maximum grade","[2]; 600 mg (N=3), grade 1",1
same,"Fatigue, treatment-related, patients by maximum grade","[2]; 600 mg (N=3), grade 1",1
same,"Nausea, treatment-related, patients by maximum grade","[2]; 600 mg (N=3), grade 1",3
same,"Vomiting, treatment-related, patients by maximum grade","[2]; 600 mg (N=3), grade 1",2
same,"Anemia, treatment-related, patients by maximum grade","[2]; 600 mg (N=3), grade 2",1
same,"Fatigue, treatment-related, patients by maximum grade","[2]; 600 mg (N=3), grade 2",1
same,"Anorexia, treatment-related, patients by maximum grade","[2]; 800 mg (N=7), grade 1",3
same,"Dysgeusia, treatment-related, patients by maximum grade","[2]; 800 mg (N=7), grade 1",1
same,"Electrocardiogram QT prolongation, treatment-related, patients by maximum grade","[2]; 800 mg (N=7), grade 1",1
same,"Epistaxis, treatment-related, patients by maximum grade","[2]; 800 mg (N=7), grade 1",1
same,"Fatigue, treatment-related, patients by maximum grade","[2]; 800 mg (N=7), grade 1",1
same,"Hypokalemia, treatment-related, patients by maximum grade","[2]; 800 mg (N=7), grade 1",1
same,"Nausea, treatment-related, patients by maximum grade","[2]; 800 mg (N=7), grade 1",4
same,"Vomiting, treatment-related, patients by maximum grade","[2]; 800 mg (N=7), grade 1",2
same,"Weight decrease, treatment-related, patients by maximum grade","[2]; 800 mg (N=7), grade 1",1
same,"AST increase, treatment-related, patients by maximum grade","[2]; 800 mg (N=7), grade 2",1
same,"Anorexia, treatment-related, patients by maximum grade","[2]; 800 mg (N=7), grade 2",1
same,"Diarrhea, treatment-related, patients by maximum grade","[2]; 800 mg (N=7), grade 2",1
same,"Dysgeusia, treatment-related, patients by maximum grade","[2]; 800 mg (N=7), grade 2",1
same,"Fatigue, treatment-related, patients by maximum grade","[2]; 800 mg (N=7), grade 2",3
same,"Nausea, treatment-related, patients by maximum grade","[2]; 800 mg (N=7), grade 2",2
same,"Vomiting, treatment-related, patients by maximum grade","[2]; 800 mg (N=7), grade 2",2
same,"Weight decrease, treatment-related, patients by maximum grade","[2]; 800 mg (N=7), grade 2",1
same,"ALT increase, treatment-related, patients by maximum grade","[2]; 800 mg (N=7), grade 3",1
same,"Fatigue, treatment-related, patients by maximum grade","[2]; 800 mg (N=7), grade 3",1
same,"Nausea, treatment-related, patients by maximum grade","[2]; 800 mg (N=7), grade 3",1
same,"Vomiting, treatment-related, patients by maximum grade","[2]; 800 mg (N=7), grade 3",1
same,Evaluable patients sustaining a DLT,"[2]; 800 mg dose level, first cycle",1 of 6
same,"AST abnormalities, share of all administered cycles",[2]; 68 cycles,21%
same,Patients who omitted doses due to treatment-related AEs,[2]; N=19,21%
same,Patients who underwent dose reductions due to treatment-related AEs,[2]; N=19,21%
same,"ALT increase, treatment-related, patients by maximum grade","[2]; Total (N=19), grade 1",2
same,"AST increase, treatment-related, patients by maximum grade","[2]; Total (N=19), grade 1",1
same,"Anemia, treatment-related, patients by maximum grade","[2]; Total (N=19), grade 1",1
same,"Anorexia, treatment-related, patients by maximum grade","[2]; Total (N=19), grade 1",4
same,"Arrhythmia, treatment-related, patients by maximum grade","[2]; Total (N=19), grade 1",1
same,"Depression, treatment-related, patients by maximum grade","[2]; Total (N=19), grade 1",1
same,"Diarrhea, treatment-related, patients by maximum grade","[2]; Total (N=19), grade 1",1
same,"Dysgeusia, treatment-related, patients by maximum grade","[2]; Total (N=19), grade 1",3
same,"Electrocardiogram QT prolongation, treatment-related, patients by maximum grade","[2]; Total (N=19), grade 1",1
same,"Epistaxis, treatment-related, patients by maximum grade","[2]; Total (N=19), grade 1",1
same,"Fatigue, treatment-related, patients by maximum grade","[2]; Total (N=19), grade 1",3
same,"Hypokalemia, treatment-related, patients by maximum grade","[2]; Total (N=19), grade 1",1
same,"Nausea, treatment-related, patients by maximum grade","[2]; Total (N=19), grade 1",8
same,"Thrombocytopenia, treatment-related, patients by maximum grade","[2]; Total (N=19), grade 1",1
same,"Vomiting, treatment-related, patients by maximum grade","[2]; Total (N=19), grade 1",4
same,"Weight decrease, treatment-related, patients by maximum grade","[2]; Total (N=19), grade 1",1
same,"Anorexia, treatment-related, patients by maximum grade","[2]; Total (N=19), grade 2",1
same,"Diarrhea, treatment-related, patients by maximum grade","[2]; Total (N=19), grade 2",1
same,"Dysgeusia, treatment-related, patients by maximum grade","[2]; Total (N=19), grade 2",1
same,"Fatigue, treatment-related, patients by maximum grade","[2]; Total (N=19), grade 2",4
same,"Nausea, treatment-related, patients by maximum grade","[2]; Total (N=19), grade 2",4
same,"Vomiting, treatment-related, patients by maximum grade","[2]; Total (N=19), grade 2",2
same,"Weight decrease, treatment-related, patients by maximum grade","[2]; Total (N=19), grade 2",1
same,"Fatigue, treatment-related, patients by maximum grade","[2]; Total (N=19), grade 3",1
same,"Nausea, treatment-related, patients by maximum grade","[2]; Total (N=19), grade 3",1
same,"Vomiting, treatment-related, patients by maximum grade","[2]; Total (N=19), grade 3",1
same,Grade 4 treatment-related adverse events,[2]; all dose levels,No grade 4 treatment-related adverse event
same,Treatment-related deaths,[2]; all dose levels,No treatment-related deaths
same,"Anemia regardless of causality, patients","[2]; all grades, N=19",89%
same,"GGT elevation regardless of causality, patients","[2]; all grades, N=19",80%
same,"Hypermagnesemia, patients","[2]; all grades, N=19",26%
same,"Hypokalemia, patients","[2]; all grades, N=19",58%
same,"Hyponatremia, patients","[2]; all grades, N=19",58%
same,"Lymphopenia, patients","[2]; all grades, N=19",89%
same,"Neutropenia, patients","[2]; all grades, N=19",21%
same,"Grade 1-2 dysgeusia, patients",[2]; all patients (N=19),21%
same,Patients with SAEs unrelated to treatment,[2]; all patients (N=19),37%
same,Patients with treatment-related SAE,[2]; all patients (N=19),11%
same,"Treatment-related anorexia, irrespective of grade, patients",[2]; all patients (N=19),26%
same,"Treatment-related fatigue, irrespective of grade, patients",[2]; all patients (N=19),42%
same,"Treatment-related nausea, irrespective of grade, patients",[2]; all patients (N=19),68%
same,"Treatment-related vomiting, irrespective of grade, patients",[2]; all patients (N=19),37%
same,Number of treatment-related serious adverse events (SAE),"[2]; all patients (N=19), both patients in 800 mg cohort",3
same,"Anorexia, irrespective of causality and grade, share of administered cycles",[2]; [4],31%
same,"Fatigue, irrespective of causality and grade, share of administered cycles",[2]; [4],40%
same,"Grade 3 fatigue, number of treatment cycles",[2]; [4],3 treatment cycles
same,"Nausea, irrespective of causality and grade, share of administered cycles",[2]; [4],60%
same,"Hypokalemia, patients","[2]; grade 1, N=19",47%
same,"Hyponatremia, patients","[2]; grade 1, N=19",47%
same,"Leukopenia, patients","[2]; grade 1-2, N=19",37%
same,"Thrombocytopenia, patients","[2]; grade 1-2, N=19",37%
same,"Anemia regardless of causality, patients","[2]; grade 2, N=19",47%
same,"Lymphopenia, patients","[2]; grade 2, N=19",42%
same,"Anemia regardless of causality, patients","[2]; grade 3, N=19",11%
same,"GGT elevation, patients","[2]; grade 3, N=19",11%
same,"Hypokalemia, patients","[2]; grade 3, N=19",11%
same,"Hyponatremia, patients","[2]; grade 3, N=19",11%
same,"Lymphopenia, patients","[2]; grade 3, N=19",21%
same,Maximum tolerated dose (MTD),"[2]; once-daily days 1-5 every 14 days, up to 800 mg",not reached
same,Recommended phase II dose (RP2D),[2]; orally once-daily on days 1-5 every 14 days,600 mg
same,"Objective response rate (Cheson criteria, independent central review, interim analysis)",[3]; 11 of 33 evaluable patients,33%
same,Clinical benefit rate,[3]; 18 of 33 patients,55%
